The source made the active and inactive calls. The rule behind the calls is not given here.
Assays:
Mus musculus [1] = test: Anticonvulsant activity in Albino mouse at 30 mg/kg, ip after 0.5 hrs by PTZ assay; assay type: functional, organism-based; set-up: dose 30 mg/kg
Outline: (§1)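 Mice given compound ip at 30, 100 and 300 mg/kg in 30% polyethylene glycol 400 and 10% water, 0.01 mL/g body weight. Three animals per dose. Maximal electroshock (MES) or pentylenetetrazol (PTZ) seizure tests were run 0.5 and 4 h after dosing, and animals protected were counted.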

Mus musculus [2] = test: Anticonvulsant activity in Albino mouse at 30 mg/kg, ip after 0.5 hrs by MES assay; assay type: functional, organism-based; set-up: dose 30 mg/kg; outline: as §1
Mus musculus [3] = test: Anticonvulsant activity in Albino mouse at 100 mg/kg, ip after 4 hrs by PTZ assay; assay type: functional, organism-based; set-up: dose 100 mg/kg; outline: as §1
Mus musculus [4] = test: Anticonvulsant activity in Albino mouse at 30 mg/kg, ip after 4 hrs by MES assay; assay type: functional, organism-based; set-up: dose 30 mg/kg; outline: as §1
Mus musculus [5] = test: Neurotoxicity in Albino mouse at 30 mg/kg, ip after 0.5 hrs by RotoRod test; assay type: toxicity, organism-based; set-up: dose 30 mg/kg, route intraperitoneal; settings: in vivo
Outline: (§2)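 RotoRod neurotoxicity screen in mice dosed ip at 30, 100 and 300 mg/kg, in vehicle of 30% PEG 400 and 10% water (0.01 mL/g). Three animals per dose, tested 0.5 and 4 h after administration. Affected animals were scored per group.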

Mus musculus [6] = test: Anticonvulsant activity in Albino mouse at 300 mg/kg, ip after 0.5 hrs by PTZ assay; assay type: functional, organism-based; set-up: dose 300 mg/kg; outline: as §1
Mus musculus [7] = test: Neurotoxicity in Albino mouse at 30 mg/kg, ip after 4 hrs by RotoRod test; assay type: toxicity, organism-based; set-up: dose 30 mg/kg, route intraperitoneal; settings: in vivo; outline: as §2
Mus musculus [8] = test: Neurotoxicity in Albino mouse at 100 mg/kg, ip after 0.5 hrs by RotoRod test; assay type: toxicity, organism-based; set-up: dose 100 mg/kg, route intraperitoneal; settings: in vivo; outline: as §2
Mus musculus [9] = test: Neurotoxicity in Albino mouse at 300 mg/kg, ip after 4 hrs by RotoRod test; assay type: toxicity, organism-based; set-up: dose 300 mg/kg, route intraperitoneal; settings: in vivo; outline: as §2
Mus musculus [10] = test: Neurotoxicity in Albino mouse at 100 mg/kg, ip after 4 hrs by RotoRod test; assay type: toxicity, organism-based; set-up: dose 100 mg/kg, route intraperitoneal; settings: in vivo; outline: as §2
Mus musculus [11] = test: Anticonvulsant activity in Albino mouse at 300 mg/kg, ip after 4 hrs by MES assay; assay type: functional, organism-based; set-up: dose 300 mg/kg; outline: as §1
Mus musculus [12] = test: Anticonvulsant activity in Albino mouse at 100 mg/kg, ip after 4 hrs by MES assay; assay type: functional, organism-based; set-up: dose 100 mg/kg; outline: as §1
Mus musculus [13] = test: Anticonvulsant activity in Albino mouse at 100 mg/kg, ip after 0.5 hrs by PTZ assay; assay type: functional, organism-based; set-up: dose 100 mg/kg; outline: as §1
Mus musculus [14] = test: Anticonvulsant activity in Albino mouse at 300 mg/kg, ip after 0.5 hrs by MES assay; assay type: functional, organism-based; set-up: dose 300 mg/kg; outline: as §1
Mus musculus [15] = test: Anticonvulsant activity in Albino mouse at 30 mg/kg, ip after 4 hrs by PTZ assay; assay type: functional, organism-based; set-up: dose 30 mg/kg; outline: as §1
Mus musculus [16] = test: Anticonvulsant activity in Albino mouse at 100 mg/kg, ip after 0.5 hrs by MES assay; assay type: functional, organism-based; set-up: dose 100 mg/kg; outline: as §1
Mus musculus [17] = test: Neurotoxicity in Albino mouse at 300 mg/kg, ip after 0.5 hrs by RotoRod test; assay type: toxicity, organism-based; set-up: dose 300 mg/kg, route intraperitoneal; settings: in vivo; outline: as §2
Mus musculus [18] = test: Anticonvulsant activity in Albino mouse at 300 mg/kg, ip after 4 hrs by PTZ assay; assay type: functional, organism-based; set-up: dose 300 mg/kg; outline: as §1

Row | Compound | Activity (Mus musculus [1]) | Activity (Mus musculus [2]) | Activity (Mus musculus [3]) | Activity (Mus musculus [4]) | Activity (Mus musculus [5]) | Activity (Mus musculus [6]) | Activity (Mus musculus [7]) | Activity (Mus musculus [8]) | Activity (Mus musculus [9]) | Activity (Mus musculus [10]) | Activity (Mus musculus [11]) | Activity (Mus musculus [12]) | Activity (Mus musculus [13]) | Activity (Mus musculus [14]) | Activity (Mus musculus [15]) | Activity (Mus musculus [16]) | Activity (Mus musculus [17]) | Activity (Mus musculus [18])
1 | CC(C)(C)OC(=O)NS(=O)(=O)NCc1ccccc1 | inactive | inactive | inactive | inactive | Non-toxic | inactive | Non-toxic | Non-toxic | Non-toxic | Non-toxic | inactive | inactive | inactive | inactive | inactive | inactive | Non-toxic | inactive
2 | CCCN(CCC)S(=O)(=O)N(CCC)CCC | inactive | inactive | inactive | inactive | Non-toxic | inactive | Non-toxic | Non-toxic | Non-toxic | Non-toxic | inactive | inactive | inactive | inactive | inactive | inactive | Non-toxic | inactive
3 | CCCCN(CCCC)S(N)(=O)=O | inactive | inactive | inactive | inactive | Non-toxic | – | Non-toxic | Non-toxic | Toxic | Non-toxic | – | inactive | – | – | inactive | – | Toxic | –
4 | CCCN(CCC)S(=O)(=O)NC(=O)OC(C)(C)C | inactive | inactive | inactive | inactive | Non-toxic | inactive | Non-toxic | Non-toxic | Non-toxic | Non-toxic | inactive | inactive | inactive | – | inactive | inactive | Non-toxic | inactive
5 | O=S(=O)(N1CCOCC1)N1CCOCC1 | inactive | inactive | inactive | inactive | Non-toxic | – | Non-toxic | Non-toxic | – | Non-toxic | – | inactive | inactive | – | inactive | inactive | – | –
6 | CCCCN(CCCC)S(=O)(=O)NC(=O)OC(C)(C)C | inactive | inactive | inactive | – | Non-toxic | inactive | Non-toxic | Non-toxic | Non-toxic | Non-toxic | – | inactive | inactive | – | inactive | – | Non-toxic | inactive
7 | CCCCN(CCCC)S(=O)(=O)N(CCCC)CCCC | inactive | inactive | inactive | inactive | Non-toxic | inactive | Non-toxic | Non-toxic | Non-toxic | Non-toxic | inactive | inactive | inactive | inactive | – | inactive | Non-toxic | inactive
8 | CCCNS(=O)(=O)NCCC | inactive | inactive | inactive | inactive | Non-toxic | Active | Non-toxic | Non-toxic | Non-toxic | Non-toxic | inactive | inactive | – | Active | – | inactive | – | inactive
9 | CCCCNS(=O)(=O)NC(=O)OC(C)(C)C | inactive | – | inactive | inactive | Non-toxic | inactive | Non-toxic | Non-toxic | Non-toxic | Non-toxic | – | – | inactive | Active | inactive | Active | Non-toxic | inactive
10 | CCCN(CCC)S(N)(=O)=O | inactive | inactive | – | inactive | Toxic | – | Toxic | Toxic | – | Toxic | – | – | – | – | inactive | – | – | –
11 | CCCCNS(N)(=O)=O | inactive | inactive | inactive | – | Non-toxic | – | Non-toxic | – | – | Non-toxic | – | – | inactive | – | inactive | inactive | Toxic | –
12 | O=S(=O)(NC1CC1)NC1CC1 | inactive | inactive | inactive | inactive | Non-toxic | inactive | Non-toxic | Non-toxic | Non-toxic | Non-toxic | inactive | inactive | inactive | inactive | inactive | inactive | Non-toxic | inactive
